# Assay results: ChEMBL document CHEMBL1122537, “Acidic furo[3,2-b]indoles. A new series of potent antiallergy agents” (J Med Chem, 1984)
# Organism: Cavia porcellus
# Assay: In vitro Schultz-Dale Test against isolated guinea pig lung strips repeatedly challenged with antigen in the presence of an antihistamine (H1) at a concentration 30 uM.
# Type: functional
row,SMILES,IC50 [nM]
1,COc1c(C(=O)Nc2nn[nH]n2)oc2c3ccccc3n(C)c12,21600
2,CCCc1c(OCC(O)COc2ccc3c(=O)cc(C(=O)O)oc3c2CCC)ccc(C(C)=O)c1O (stereo unspecified) [FPL-55712],2400
3,CCOc1c(C(=O)Nc2nn[nH]n2)oc2c3cc(OC)ccc3n(-c3ccccc3)c12,2200
4,COc1ccc2c(c1)c1oc(C(=O)Nc3nn[nH]n3)c(OC)c1n2-c1ccccc1,900
5,COc1ccc2c(c1)c1oc(-c3nn[nH]n3)c(OC)c1n2-c1ccccc1,1500
6,COc1c(-c2nn[nH]n2)oc2c3ccccc3n(-c3ccccc3)c12,2900
7,COc1c(C(=O)Nc2nn[nH]n2)oc2c3ccccc3n(-c3ccccc3)c12,500
8,CC(C)Oc1c(C(=O)O)oc2c3ccccc3n(-c3ccccc3)c12,3700
9,COc1ccc2c(c1)c1oc(C(=O)Nc3nn[nH]n3)c(OC(C)C)c1n2-c1ccccc1,2800
10,COc1c(C(=O)O)oc2c3ccccc3n(-c3ccccc3)c12,4600
11,COc1ccc2c(c1)c1oc(C(=O)O)c(OC)c1n2-c1ccccc1,2800
12,CCOc1c(-c2nn[nH]n2)oc2c3cc(OC)ccc3n(-c3ccccc3)c12,1700
13,CCOc1c(-c2nn[nH]n2)oc2c3ccccc3n(-c3ccccc3)c12,3200
14,CC(C)Oc1c(C(=O)Nc2nn[nH]n2)oc2c3ccccc3n(-c3ccccc3)c12,60
15,CCCc1c2c(c(O)c3c(=O)cc(C(=O)O)oc13)CCCC2 [PROXICROMIL],6300
16,CCOc1c(C(=O)Nc2nn[nH]n2)oc2c3ccccc3n(-c3ccccc3)c12,200
17,CCOc1c(C(=O)O)oc2c3ccccc3n(-c3ccccc3)c12,3200
18,CCOc1c(C(=O)O)oc2c3cc(OC)ccc3n(-c3ccccc3)c12,4300

# Organism: Cavia porcellus
# Assay: Compound was evaluated in vitro by SDT (Schultz-Dale Test) against isolated guinea pig lung strips repeatedly challenged with antigen in the presence of an antihistamine (H1) at a concentration […].
# Type: functional
# Outline: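 Lung strips in Tyrode's pH 7.4, 37 °C, with mepyramine 1 µM, at 300 mg base-line tension. Drug in 0.2% NaHCO3 is added 15 min before the ovalbumin bolus. Percent inhibition is taken against the tissue's prior control contraction, usually on four or more tissues. IC50 by linear regression.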
row,SMILES,IC50 [nM]
1,CC(C)NCC(O)c1ccc(O)c(O)c1 (stereo unspecified) [ISOPROTERENOL],0.15

# Organism: Cavia porcellus
# Assay: Compound was evaluated in vitro by SDT (Schultz-Dale Test) against isolated guinea pig lung strips repeatedly challenged with antigen in the presence of an antihistamine (H1) at a concentration 10 uM
# Type: functional
row,SMILES,inhibition at 10 µM [%]
1,COC(=O)c1oc2c3cc(OC)ccc3n(-c3ccccc3)c2c1OC,23
2,CCOc1c(C(=O)OC)oc2c3cc(OC)ccc3n(-c3ccccc3)c12,24
3,O=C(O)c1cc2c(o1)c1ccccc1n2-c1ccccc1,33

# Organism: Cavia porcellus
# Assay: Compound was evaluated in vitro by SDT (Schultz-Dale Test) against isolated guinea pig lung strips repeatedly challenged with antigen in the presence of an antihistamine (H1); c = No activity at a concentration 30 uM
# Type: functional
row,SMILES,IC50
1,COc1c(-c2nn[nH]n2)oc2c3ccccc3n(C)c12,No activity
2,COc1c(C(=O)O)oc2c3ccccc3n(C)c12,No activity

# Organism: Cavia porcellus
# Assay: Compound was evaluated in vitro by SDT (Schultz-Dale Test) against isolated guinea pig lung strips repeatedly challenged with antigen in the presence of an antihistamine (H1); b = No activity at a concentration 30 uM
# Type: functional
row,SMILES,inhibition
1,COC(=O)c1oc2c3ccccc3n(-c3ccccc3)c2c1OC,No activity

# Organism: Cavia porcellus
# Assay: Compound was evaluated in vitro by SDT (Schultz-Dale Test) against isolated guinea pig lung strips repeatedly challenged with antigen in the presence of an antihistamine (H1) at a concentration 30 uM; i = No significant activity at 1.0 uM
# Type: functional
row,SMILES,IC50
1,CCCCCCCCCOc1c(C(=O)Nc2nn[nH]n2)oc2c3ccccc3n(-c3ccccc3)c12,No significant activity
